Experimental data reported in ChEMBL document CHEMBL1165943, “Design and synthesis of new anticancer pyrimidines with multiple-kinase inhibitory effect” (Bioorg Med Chem, 2010).

Assays:
Format in all cases: functional
[1] = system: K562; assay: Cytotoxicity against human K562 cells assessed as cell growth at 10 uM; conditions: Homo sapiens, K562; read-out: Activity
Summary of the method: (§1)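 Single-dose screen at 10 μM across the 60-cell-line panel. Cells grown in RPMI 1640 with 5% FBS and 2 mM L-glutamine, seeded at 5,000–40,000 cells/well according to doubling time, and treated 24 h later. Exposure lasted 48 h at 37 °C, 5% CO₂. Adherent cells were fixed with cold TCA, suspension cells were fixed settled, and both were stained with SRB and read at 515 nm. Growth % was recorded, with inhibition % = 100 − growth %.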

[2] = system: MOLT-4; assay: Cytotoxicity against human MOLT4 cells assessed as cell growth at 10 uM; conditions: Homo sapiens, MOLT-4; read-out: Activity; summary of the method: as §1
[3] = system: SR; assay: Cytotoxicity against human SR cells assessed as cell growth at 10 uM; conditions: Homo sapiens, SR; read-out: Activity; summary of the method: as §1
[4] = system: EKVX; assay: Cytotoxicity against human EKVX cells assessed as cell growth at 10 uM; conditions: Homo sapiens, EKVX; read-out: Activity
Summary of the method: (§2)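 Single-concentration screen at 10 μM across the 60-cell-line panel (nine tissue types); growth percentage recorded per cell line, with inhibition taken as 100 minus growth percentage.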

[5] = system: NCI-H226; assay: Cytotoxicity against human NCI-H226 cells assessed as cell growth at 10 uM; conditions: Homo sapiens, NCI-H226; read-out: Activity; summary of the method: as §1
[6] = system: NCI-H23; assay: Cytotoxicity against human NCI-H23 cells assessed as cell growth at 10 uM; conditions: Homo sapiens, NCI-H23; read-out: Activity; summary of the method: as §1
[7] = system: NCI-H322M; assay: Cytotoxicity against human NCI-H322M cells assessed as cell growth at 10 uM; conditions: Homo sapiens, NCI-H322M; read-out: Activity; summary of the method: as §1
[8] = system: NCI-H522; assay: Cytotoxicity against human NCI-H522 cells assessed as cell growth at 10 uM; conditions: Homo sapiens, NCI-H522; read-out: Activity; summary of the method: as §1
[9] = system: HCC 2998; assay: Cytotoxicity against human HCC2998 cells assessed as cell growth at 10 uM; conditions: Homo sapiens, HCC 2998; read-out: Activity; summary of the method: as §2
[10] = system: HCT-116; assay: Cytotoxicity against human HCT116 cells assessed as cell growth at 10 uM; conditions: Homo sapiens, HCT-116; read-out: Activity; summary of the method: as §2
[11] = system: HCT-15; assay: Cytotoxicity against human HCT15 cells assessed as cell growth at 10 uM; conditions: Homo sapiens, HCT-15; read-out: Activity; summary of the method: as §2
[12] = system: KM12; assay: Cytotoxicity against human KM12 cells assessed as cell growth at 10 uM; conditions: Homo sapiens, KM12; read-out: Activity; summary of the method: as §1
[13] = system: SW-620; assay: Cytotoxicity against human SW620 cells assessed as cell growth at 10 uM; conditions: Homo sapiens, SW-620; read-out: Activity; summary of the method: as §1
[14] = system: SF-295; assay: Cytotoxicity against human SF295 cells assessed as cell growth at 10 uM; conditions: Homo sapiens, SF-295; read-out: Activity; summary of the method: as §1
[15] = system: SF-539; assay: Cytotoxicity against human SF539 cells assessed as cell growth at 10 uM; conditions: Homo sapiens, SF-539; read-out: Activity; summary of the method: as §1
[16] = system: SNB-75; assay: Cytotoxicity against human SNB75 cells assessed as cell growth at 10 uM; conditions: Homo sapiens, SNB-75; read-out: Activity; summary of the method: as §1
[17] = system: Malme-3M; assay: Cytotoxicity against human MALME-3M cells assessed as cell growth at 10 uM; conditions: Homo sapiens, Malme-3M; read-out: Activity; summary of the method: as §1
[18] = system: M14; assay: Cytotoxicity against human M14 cells assessed as cell growth at 10 uM; conditions: Homo sapiens, M14; read-out: Activity; summary of the method: as §1
[19] = system: SK-MEL-2; assay: Cytotoxicity against human SK-MEL-2 cells assessed as cell growth at 10 uM; conditions: Homo sapiens, SK-MEL-2; read-out: Activity; summary of the method: as §1
[20] = system: SK-MEL-28; assay: Cytotoxicity against human SK-MEL-28 cells assessed as cell growth at 10 uM; conditions: Homo sapiens, SK-MEL-28; read-out: Activity; summary of the method: as §1
[21] = system: SK-MEL-5; assay: Cytotoxicity against human SK-MEL-5 cells assessed as cell growth at 10 uM; conditions: Homo sapiens, SK-MEL-5; read-out: Activity; summary of the method: as §1
[22] = system: IGROV-1; assay: Cytotoxicity against human IGROV1 cells assessed as cell growth at 10 uM; conditions: Homo sapiens, IGROV-1; read-out: Activity; summary of the method: as §1
[23] = system: OVCAR-3; assay: Cytotoxicity against human OVCAR-3 cells assessed as cell growth at 10 uM; conditions: Homo sapiens, OVCAR-3; read-out: Activity; summary of the method: as §1
[24] = system: OVCAR-5; assay: Cytotoxicity against human OVCAR5 cells assessed as cell growth at 10 uM; conditions: Homo sapiens, OVCAR-5; read-out: Activity; summary of the method: as §1
[25] = system: NCI/ADR-RES; assay: Cytotoxicity against human NCI/ADR-RES cells assessed as cell growth at 10 uM; conditions: Homo sapiens, NCI/ADR-RES; read-out: Activity; summary of the method: as §1
[26] = system: SK-OV-3; assay: Cytotoxicity against human SKOV3 cells assessed as cell growth at 10 uM; conditions: Homo sapiens, SK-OV-3; read-out: Activity; summary of the method: as §1
[27] = system: 786-0; assay: Cytotoxicity against human 786-0 cells assessed as cell growth at 10 uM; conditions: Homo sapiens, 786-0; read-out: Activity; summary of the method: as §2
[28] = system: A498; assay: Cytotoxicity against human A498 cells assessed as cell growth at 10 uM; conditions: Homo sapiens, A498; read-out: Activity; summary of the method: as §2
[29] = system: ACHN; assay: Cytotoxicity against human ACHN cells assessed as cell growth at 10 uM; conditions: Homo sapiens, ACHN; read-out: Activity; summary of the method: as §2
[30] = system: CAKI-1; assay: Cytotoxicity against human Caki1 cells assessed as cell growth at 10 uM; conditions: Homo sapiens, CAKI-1; read-out: Activity; summary of the method: as §2
[31] = system: TK-10; assay: Cytotoxicity against human TK10 cells assessed as cell growth at 10 uM; conditions: Homo sapiens, TK-10; read-out: Activity; summary of the method: as §1
[32] = system: UO-31; assay: Cytotoxicity against human UO31 cells assessed as cell growth at 10 uM; conditions: Homo sapiens, UO-31; read-out: Activity; summary of the method: as §1
[33] = system: PC-3; assay: Cytotoxicity against human PC3 cells assessed as cell growth at 10 uM; conditions: Homo sapiens, PC-3; read-out: Activity; summary of the method: as §1
[34] = system: DU-145; assay: Cytotoxicity against human DU145 cells assessed as cell growth at 10 uM; conditions: Homo sapiens, DU-145; read-out: Activity; summary of the method: as §2
[35] = system: MCF7; assay: Cytotoxicity against human MCF7 cells assessed as cell growth at 10 uM; conditions: Homo sapiens, MCF7; read-out: Activity; summary of the method: as §1
[36] = system: MDA-MB-231; assay: Cytotoxicity against human MDA-MB-231 cells assessed as cell growth at 10 uM; conditions: Homo sapiens, MDA-MB-231; read-out: Activity; summary of the method: as §1
[37] = system: BT-549; assay: Cytotoxicity against human BT549 cells assessed as cell growth at 10 uM; conditions: Homo sapiens, BT-549; read-out: Activity; summary of the method: as §2
[38] = system: T47D; assay: Cytotoxicity against human T47D cells assessed as cell growth at 10 uM; conditions: Homo sapiens, T47D; read-out: Activity; summary of the method: as §1
[39] = system: MDA-MB-468; assay: Cytotoxicity against human MDA-MB-468 cells assessed as cell growth at 10 uM; conditions: Homo sapiens, MDA-MB-468; read-out: Activity; summary of the method: as §1

SMILES | growth at 10 µM [1] | growth at 10 µM [2] | growth at 10 µM [3] | growth at 10 µM [4] | growth at 10 µM [5] | growth at 10 µM [6] | growth at 10 µM [7] | growth at 10 µM [8] | growth at 10 µM [9] | growth at 10 µM [10] | growth at 10 µM [11] | growth at 10 µM [12] | growth at 10 µM [13] | growth at 10 µM [14] | growth at 10 µM [15] | growth at 10 µM [16] | growth at 10 µM [17] | growth at 10 µM [18] | growth at 10 µM [19] | growth at 10 µM [20] | other results
Cc1cc(-c2cccnc2)nc(NC(=O)c2cccc(C(F)(F)F)c2)n1 | 89% | 96.6% | 106% | 101% | 97.5% | 101% | 100% | 91.9% | 99.3% | 105% | 98.3% | 109% | 105% | 101% | 99.3% | 93.5% | 105% | 109% | 93.5% | 108% | growth at 10 µM [21]: 99%; growth at 10 µM [22]: 103%; growth at 10 µM [23]: 116%; growth at 10 µM [24]: 95.7%; growth at 10 µM [25]: 91.2%; growth at 10 µM [26]: 101%; growth at 10 µM [27]: 95.2%; growth at 10 µM [28]: 93.9%; growth at 10 µM [29]: 105%; growth at 10 µM [30]: 83.6%; growth at 10 µM [31]: 102%; growth at 10 µM [32]: 86.7%; growth at 10 µM [33]: 99.2%; growth at 10 µM [34]: 101%; growth at 10 µM [35]: 91.5%; growth at 10 µM [36]: 98.4%; growth at 10 µM [37]: 97%; growth at 10 µM [38]: 95.5%; growth at 10 µM [39]: 96.7%
CC(=O)Nc1cccc(-c2ccc(-c3ccnc(NC(=O)Nc4cc(C(F)(F)F)cc(C(F)(F)F)c4)n3)cn2)c1.Cl | 34.8% | 53.3% | 68% | 69.2% | 59.8% | -6.37% | 41.8% | 8.5% | 70.7% | 50.5% | 60.3% | 72.7% | 85.2% | 49% | 75.6% | 87.2% | 52.3% | 46.5% | 62.1% | -37.6% | growth at 10 µM [21]: -25.5%; growth at 10 µM [22]: 76%; growth at 10 µM [23]: 67.8%; growth at 10 µM [24]: 93.5%; growth at 10 µM [25]: 45.5%; growth at 10 µM [26]: 83.1%; growth at 10 µM [27]: 69.8%; growth at 10 µM [28]: 59%; growth at 10 µM [29]: 60.5%; growth at 10 µM [30]: 50.9%; growth at 10 µM [31]: 76%; growth at 10 µM [32]: 54.7%; growth at 10 µM [33]: 56.2%; growth at 10 µM [34]: 89.2%; growth at 10 µM [35]: 7.95%; growth at 10 µM [36]: 65.5%; growth at 10 µM [37]: 47.3%; growth at 10 µM [38]: -11.3%; growth at 10 µM [39]: -30.3%
FC(F)(F)c1cc(Nc2nccc(-c3cccnc3)n2)cc(C(F)(F)F)c1 | 89.6% | 95% | 87.8% | 102% | 99.6% | 97.9% | 97.5% | 86.5% | 118% | 91.1% | 92.7% | 103% | 109% | 103% | 97.1% | 95.3% | 103% | 116% | 98.2% | 115% | growth at 10 µM [21]: 101%; growth at 10 µM [22]: 101%; growth at 10 µM [23]: 119%; growth at 10 µM [24]: 97%; growth at 10 µM [25]: 94.7%; growth at 10 µM [26]: 106%; growth at 10 µM [27]: 97.1%; growth at 10 µM [28]: 103%; growth at 10 µM [29]: 102%; growth at 10 µM [30]: 91.5%; growth at 10 µM [31]: 106%; growth at 10 µM [32]: 101%; growth at 10 µM [33]: 105%; growth at 10 µM [34]: 106%; growth at 10 µM [35]: 96%; growth at 10 µM [36]: 91.3%; growth at 10 µM [37]: 107%; growth at 10 µM [38]: 83.9%; growth at 10 µM [39]: 98.4%
